Active and inactive are the calls of the source. The rule behind the calls is not given here. Some results are limits rather than exact numbers.

As a reminder, the Cmax is the maximum level reached in the sampled fluid or tissue. The term MRT denotes the average time that molecules of a dose stay in the body. The term Tmax denotes the time from dosing to the highest level.

Data set [1] is described as follows: Aqueous stability of the compound at pH 1.2 assessed as compound decomposition measured after 24 hrs by HPLC analysis. Format: physicochemical. To be noted: aqueous solution, read-out: Drug degradation. In a few lines:
(§1)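 Compounds at 10 μg/mL in Japanese Pharmacopoeia 17th ed. disintegration-test fluids (first fluid pH 1.2, second fluid pH 6.8), with 10% DMSO if needed, held at 37 °C. HPLC run at start and at 24 h. Decomposition derived from peak areas as residual content.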

The nature of data set [2]: Aqueous stability of the compound at pH 6.8 assessed as compound decomposition measured after 24 hrs by HPLC analysis. The conditions noted are these: aqueous solution, read-out: Drug degradation. Format: physicochemical. In a few lines: as §1
A short description of data set [3]: Permeability of the compound at pH 7.4 by PAMPA. The conditions noted are these: read-out: permeability. Format: ADME.
The nature of data set [4]: Permeability of the compound at pH 5.0 by PAMPA. Format: ADME. To be noted: read-out: permeability. Background: In PAMPA a lipid-coated filter parts donor from acceptor wells.
Data set [5] deals with Enteropeptidase (Homo sapiens) (UniProt P98073). As to the kind of experiment: Inhibition of human recombinant Enteropeptidase assessed as inhibition based on initial velocity using 5FAM-Abu-Gly-Asp -Asp-Asp -Lys-Ile-Val-Gly-Gly-Lys-(CPQ2)-Lys-Lys-NH2 as substrate by fluorescence based plate reader method. The conditions noted are these: TDE = time-dependent effect. In a few lines:
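Human recombinant enzyme prepared as a 24 mU/mL solution in 50 mM tricine pH 8.0, 0.01% Tween 20, 10 mM CaCl2. Compound in DMSO/buffer mixed with 2.1 μM substrate solution; enzyme added to start the reaction at room temperature. Fluorescence (ex 485/em 535 nm) read at 6 min. Inhibition taken relative to no-compound and no-enzyme controls. IC50 with 95% CI.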

Data set [6] concerns Rattus norvegicus. As to the kind of experiment: Anti-obesity activity in diet-induced obese F344/Jcl rat model assessed as increase in fecal protein output at 1 to 10 mg/kg, po measured on day 28. The conditions noted are these: dose 1-10 mg/kg, time 28.0 day. Format: functional, organism-based. In a few lines: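 Male DIO F344/Jcl rats on HFD D12451 (45 kcal % fat), n = 6 per group. Oral dosing at 1, 3 or 10 mg/kg in 0.5% methylcellulose vehicle for 4 weeks from 36 weeks of age. Fecal protein output measured; mean ± SD; statistics vs vehicle.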

Data set [7] concerns Rattus norvegicus. The experiment in a line: Anti-obesity activity in diet-induced obese F344/Jcl rat model assessed as body weight loss administered orally for 28 days measured every 4 days. Format: functional, organism-based. The conditions noted are these: route po, time 4.0 weeks, DDE = dose-dependent effect. A digest of the protocol:
(§2)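 Male DIO F344/Jcl rats fed HFD D12451 (45 kcal % fat, 20 kcal % protein, 35 kcal % carbohydrate) from six weeks of age. Oral dosing in 0.5% methylcellulose vehicle starts at 36 weeks of age and continues 4 weeks. Body weight recorded every 1–4 days. n = 6 per group; mean ± SD; Dunnett's t-test or one-tailed Williams' test vs vehicle.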

Data set [8] has as its system Rattus norvegicus. The experiment in a line: Anti-obesity activity in diet-induced obese F344/Jcl rat model assessed as reduction in food intake at 1 to 10 mg/kg, po administered for 28 days. Format: functional, organism-based. The conditions noted are these: dose 1-10 mg/kg, time 28.0 day. In a few lines: as §2
A short description of data set [9]: Oral bioavailability in non-fasted Sprague-Dawley rat plasma at 1 mg/kg administered as cassette dose by LC/MS/MS analysis. Format: ADME, organism-based. To be noted: in vivo, BLD = below limit of detection. In a few lines: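 Non-fasted SD rats given cassette oral dose of 1 mg/kg, suspended in 0.5% methylcellulose. Plasma obtained from collected blood; compound measured by LC–MS/MS.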

For a further data set, the system named is Mus musculus. The experiment in a line: In vivo inhibition of entero-peptidase in mouse assessed as increase in fecal protein content at 60 mg/kg, po. Format: functional, organism-based. In a few lines: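 HFD-fed male mice (D12079B diet, 14–21 weeks old) dosed orally at 60 mg/kg, with 0.5% methylcellulose as vehicle. Whole feces collected overnight and fecal protein output determined.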

Data set [10] can be described thus: Cmax in mouse plasma at 10 mg/kg, sc. Format: ADME, organism-based. Set-up: dose 10 mg/kg, route sc.
Data set [11] can be described thus: MRT in mouse plasma at 60 mg/kg, po. Format: ADME, organism-based.
Data set [12] in a line: Cmax in mouse plasma at 60 mg/kg, po. Format: ADME, organism-based. Set-up: dose 60 mg/kg, route po.
Data set [13] is described as follows: Tmax in mouse plasma at 60 mg/kg, po. Format: ADME, organism-based.
The nature of data set [14]: MRT in mouse plasma at 10 mg/kg, sc. Format: ADME, organism-based.
Data set [15] can be described thus: Tmax in mouse plasma at 10 mg/kg, sc. Format: ADME, organism-based.

Enteropeptidase (Homo sapiens), sequence (P98073 2-784 limits assumed): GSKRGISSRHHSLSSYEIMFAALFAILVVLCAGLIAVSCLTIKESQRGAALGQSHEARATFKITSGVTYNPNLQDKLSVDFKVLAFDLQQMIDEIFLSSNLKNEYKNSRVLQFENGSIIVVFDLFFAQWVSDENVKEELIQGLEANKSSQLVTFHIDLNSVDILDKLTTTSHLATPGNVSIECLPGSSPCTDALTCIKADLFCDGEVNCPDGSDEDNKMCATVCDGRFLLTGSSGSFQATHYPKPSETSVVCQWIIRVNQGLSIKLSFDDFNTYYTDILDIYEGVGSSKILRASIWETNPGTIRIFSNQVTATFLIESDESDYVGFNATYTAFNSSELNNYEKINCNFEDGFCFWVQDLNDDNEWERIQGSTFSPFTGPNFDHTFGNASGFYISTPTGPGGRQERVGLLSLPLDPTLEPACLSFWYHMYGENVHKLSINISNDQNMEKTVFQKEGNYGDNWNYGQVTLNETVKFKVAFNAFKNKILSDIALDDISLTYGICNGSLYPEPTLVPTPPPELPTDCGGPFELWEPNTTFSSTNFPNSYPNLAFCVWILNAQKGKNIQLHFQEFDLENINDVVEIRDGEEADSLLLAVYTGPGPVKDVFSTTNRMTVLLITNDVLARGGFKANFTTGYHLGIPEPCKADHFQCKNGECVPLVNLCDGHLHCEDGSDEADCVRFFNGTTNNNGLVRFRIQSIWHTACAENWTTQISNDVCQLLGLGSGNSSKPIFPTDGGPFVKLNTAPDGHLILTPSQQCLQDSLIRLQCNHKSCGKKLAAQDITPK
Enteropeptidase (Homo sapiens), sequence (P98073 785-1019 limits assumed): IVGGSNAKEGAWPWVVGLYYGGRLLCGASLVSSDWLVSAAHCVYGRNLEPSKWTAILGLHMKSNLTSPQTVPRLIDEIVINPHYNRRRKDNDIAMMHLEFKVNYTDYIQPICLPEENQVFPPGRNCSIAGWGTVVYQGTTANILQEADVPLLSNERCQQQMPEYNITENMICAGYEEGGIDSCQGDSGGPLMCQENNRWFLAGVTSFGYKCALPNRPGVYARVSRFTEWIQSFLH

For the molecule `N=C(N)Nc1ccc(C(=O)Oc2cccc(CC(=O)N[C@@H](CC(=O)O)C(=O)O)c2)cc1`, the degraded at 24 h in data set [1] was determined as 2.8%; in data set [2] it was 5.8%.
For the molecule `N=C(N)Nc1ccc(C(=O)Oc2ccc(CC(=O)NCC(=O)O)cc2)cc1.O=C(O)C(F)(F)F`, the Papp in data set [3] and in data set [4] was 0.2 ×10⁻⁶ cm/s each time. For the same molecule, in [5], the inhibition entry was “Tde”.
As for `N=C(N)Nc1ccc(C(=O)Oc2cccc(C3=NO[C@](CC(=O)O)(C(=O)O)C3)c2)cc1`, the outcome in the data set on Rattus norvegicus [6] and with Rattus norvegicus [8] was Active. The Activity result in the data set on Rattus norvegicus [7] was “Dde”. Further, in data set [9], the F result was “Bld”.
In the case of `Cl.N=C(N)Nc1ccc(C(=O)Oc2ccc(CC(=O)N[C@@H](CC(=O)O)C(=O)O)cc2)cc1`, the inhibition result in the data set on Mus musculus was “Active”. In addition, the figures for the Cmax in [10] and in data set [12] were 13400 ng/mL and 1360 ng/mL, respectively. Further, the figures for the MRT in data set [11] and in [14] were 5.07 h and 0.98 h, respectively. Further, the Tmax in [13] worked out at 1.67 h; in data set [15], 0.5 h. Moreover, the degraded at 24 h was found to be 2.5% in data set [1] and 5% in data set [2].
Take `N=C(N)Nc1ccc(C(=O)Oc2cccc(C(=O)N[C@@H](CC(=O)O)C(=O)O)c2)cc1`: the degraded at 24 h worked out at 3.9% in [1] and 8.6% in data set [2].
For `CS(=O)(=O)O.N=C(N)Nc1ccc(C(=O)Oc2ccccc2)cc1`, the Papp in [3] and in data set [4] was under 0.2 ×10⁻⁶ cm/s throughout. Moreover, the inhibition result in data set [5] is “Tde”.

(Values after ChEMBL document CHEMBL5126593, “Design, Synthesis, and Biological Evaluation of a Novel Series of 4-Guanidinobenzoate Derivatives as Enteropeptidase Inhibitors with Low Systemic Exposure for the Treatment of Obesity” (J Med Chem, 2022).)
